Source: PubChem BioAssay (Broad Institute)
GASC1 inh: inhibitors of GASC-1 (KDM4C) histone demethylase, primary screen, biochemical, single concentration HTS; Lysine-specific demethylase 4C (Homo sapiens), Q9H3R0; GST-KDM4C 2-372, H3K9me3 peptide, LANCE TR-FRET; inhibition, % at 12.5 µM; actives 0.15% (n = 96,000);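 active = mean replicate inhibition above about 25%, with at least 55% of replicates also reaching it, limit read from the data, passing the limit was not always enough; inconclusive = only one of those two conditions met; inactive = neither condition met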
Target sequence (Q9H3R0 2-372 limits assumed): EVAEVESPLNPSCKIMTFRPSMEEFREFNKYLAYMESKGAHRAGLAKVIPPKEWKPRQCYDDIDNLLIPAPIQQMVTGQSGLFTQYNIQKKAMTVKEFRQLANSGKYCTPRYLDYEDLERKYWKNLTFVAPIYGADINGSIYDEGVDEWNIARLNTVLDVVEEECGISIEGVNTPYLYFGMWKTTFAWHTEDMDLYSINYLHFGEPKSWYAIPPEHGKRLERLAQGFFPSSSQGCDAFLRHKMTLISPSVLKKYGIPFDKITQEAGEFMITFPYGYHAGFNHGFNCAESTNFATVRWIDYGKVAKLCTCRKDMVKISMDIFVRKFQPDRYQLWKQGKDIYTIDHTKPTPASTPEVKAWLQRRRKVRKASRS
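Assay system: GST-GASC-1 enzyme fragment 2-372 | Amount: 10 nM enzyme | Medium: HEPES buffer, pH 7.5, plus ascorbate | Reagent: H3K9me3 peptide substrate, Fe(II), 2-oxoglutarate | Doses: Single-point compound screen | Incubation: 30 min demethylation and 1 h detection at room temperature | Measured by: LANCE TR-FRET, excitation 340 nm, emissions 618 and 671 nm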
T cruzi growth-1: T. cruzi intracellular proliferation inhibitors, primary screen, cell-based, beta-gal Tulahuen parasites, NIH3T3 host, luminescence; T. cruzi beta-gal in NIH3T3, GalScreen luminescence, 90 h; inhibition, % at 8.34 µM; actives 5.9% (n = 77,000); AID 624255, 2012;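 active = mean inhibition above about 93%, with at least 55% of replicates each passing it, limit read from the data, passing the limit was not always enough; inconclusive = only one of those two conditions holds; inactive = neither condition holds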
IDH1 R132H inh: inhibitors of IDH1 R132H reductase, primary screen, biochemical, plate reader, single point. diaphorase/resazurin fluorescence, 60 min. inhibition, % at 10 µM. actives 0.18% (n = 70,000). AID 624101, 2012; in the data active = inhibition above about 34%; inconclusive = no clear call, values can overlap the other calls; inactive = below about 11%;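 note: 0% = DMSO and 100% = no enzyme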
Target sequence (O75874 whole entry R132H): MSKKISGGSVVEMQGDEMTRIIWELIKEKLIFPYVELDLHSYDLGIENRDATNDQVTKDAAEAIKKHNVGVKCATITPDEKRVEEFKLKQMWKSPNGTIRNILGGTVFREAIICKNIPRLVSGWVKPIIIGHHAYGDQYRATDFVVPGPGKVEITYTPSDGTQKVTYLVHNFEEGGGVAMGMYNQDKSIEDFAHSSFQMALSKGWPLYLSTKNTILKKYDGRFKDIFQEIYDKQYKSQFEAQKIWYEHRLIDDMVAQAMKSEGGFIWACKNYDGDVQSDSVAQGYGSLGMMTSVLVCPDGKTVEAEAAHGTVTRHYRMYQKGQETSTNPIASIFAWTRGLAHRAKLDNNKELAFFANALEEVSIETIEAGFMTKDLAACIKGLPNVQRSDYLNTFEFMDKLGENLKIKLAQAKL
T cruzi growth-2: T. cruzi intracellular proliferation inhibitors, confirmation, cell-based, NIH3T3 host, beta-gal parasite, luminescence, cherry-pick; shares compounds with T cruzi growth-1; T. cruzi beta-gal in NIH3T3, GalScreen luminescence, 90 h; inhibition, % at 8.35 µM; actives 72% (n = 5,600); AID 651739, 2012;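 active = mean replicate inhibition above about 95% and at least 55% of replicates individually reaching it, limit read from the data; inconclusive = only one of the two criteria is met; inactive = neither criterion is met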
T cruzi growth-3: inhibitors of intracellular T. cruzi replication, confirmation, NIH3T3 host cells, beta-gal parasites, cherry-pick, set 2; shares compounds with T cruzi growth-1; T. cruzi beta-gal in NIH3T3, GalScreen luminescence, 90 h; inhibition, % at 2.09 µM; actives 21% (n = 5,600); AID 651740, 2012;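 active = mean inhibition above about 95%, with at least 55% of replicates also reaching it, limit read from the data; inconclusive = meets just one of the two conditions; inactive = meets neither condition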;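 note: plate controls were neutral control median for no effect and positive control median for full effect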
3T3 cytotox: cytotoxicity in mouse NIH/3T3 fibroblasts, confirmation, cytotoxicity control for T. cruzi proliferation inhibitor project, cell-based, cherry-pick, single point; shares compounds with T cruzi growth-1; NIH/3T3 viability, CellTiter-Glo ATP luminescence, 90 h; cytotoxicity (signal decrease), % at 8.35 µM; actives 14% (n = 5,600);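 active = mean signal decrease across replicates above about 35% based on untreated-well scatter, with enough replicates individually passing, limit read from the data; inconclusive = no rule stated though some were filed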;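 note: 0% = median of neutral control wells and 100% = median of positive control wells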
NIH3T3 tox 2: NIH/3T3 fibroblast cytotoxicity, confirmation, cytotoxicity control, cell-based, cherry-pick, single point, set 2 | NIH/3T3 viability, CellTiter-Glo ATP luminescence, 90 h | shares compounds with T cruzi growth-1 | inhibition, % at 24.9 µM | actives 56% (n = 5,600);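 active = mean loss of cell viability signal at or above a set limit, and enough replicates individually reaching it; inconclusive = meets only the mean limit or only the replicate share; inactive = meets neither condition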;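 note: 0% = median of neutral control wells and 100% = median of positive control wells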
* hit, by the source's call; ? = inconclusive; . = no result shown. Shown is part of a subset that was picked to be rich in hits.

SMILES	GASC1 inh	T cruzi growth-1	IDH1 R132H inh	T cruzi growth-2	T cruzi growth-3	3T3 cytotox	NIH3T3 tox 2
FC(F)(F)c1ccnc(NCCNC(=S)NCc2ccco2)n1	.	.	0.6	.	.	.	.
COc1ccccc1C#Cc1ccc([C@H]2[C@@H](CO)N3CCCCN(C(=O)C4CC4)C[C@@H]23)cc1	.	110.4*	.	103.7*	65.1	56.7*	47.3*
O=C(C[C@@H]1CC[C@H]2[C@@H](COC[C@H](O)CN2CCC(F)(F)F)O1)NCc1ccc(Oc2ccccc2)cc1	0.1	52.6	.	.	.	.	.
C[C@@H]1CN([C@H](C)CO)C(=O)c2cccc(NC(=O)Nc3ccc(C(F)(F)F)cc3)c2O[C@H]1CN(C)S(=O)(=O)c1ccc(F)cc1	-5.2	?	6.4	107.8*	33.8	9.8	39.3*
COc1ccc(OC)c(N(CC(=O)Nc2ccc(Br)cc2F)S(C)(=O)=O)c1	.	.	-0.2	.	.	.	.
COc1cc(C(=O)OCc2ccc(-c3cccc(Cl)c3Cl)o2)cc(OC)c1OC	.	.	0.4	.	.	.	.
COC(=O)C1=C(C)NC2=C(C(=O)c3ccccc32)C1c1cc(Cl)c(OCc2ccc([N+](=O)[O-])cc2)c(OC)c1 (stereo not given)	.	.	0.1	.	.	.	.
CC(C)CC#Cc1ccc2c(c1)O[C@@H](CN(C)C(=O)c1ccccc1)[C@@H](C)CN([C@H](C)CO)S2(=O)=O	-6.2	.	0.2	.	.	.	.
OC[C@@H]1[C@@H](c2ccc(-c3cccc(F)c3)cc2)[C@H]2CN(Cc3cncnc3)CCCCN12	0.4	60.3	.	.	.	.	.
C[C@H](CO)N1C[C@H](C)[C@@H](CN(C)C(=O)Nc2ccc(F)cc2)OCCCC[C@H](C)Oc2ccc(NC(=O)Nc3cccc4ccccc34)cc2C1=O	12.1	105.1*	3.3	106.7*	55.2	9.1	?
C[C@H]1CN([C@@H](C)CO)C(=O)c2cc(NC(=O)Nc3ccc(F)cc3)ccc2O[C@H]1CN(C)Cc1ccc(-c2ccccc2)cc1	-1.7	98.4*	-0.3	102.1*	103.4*	32.3	102.9*
CCN(CC(=O)Nc1cccc(C(C)=O)c1)S(=O)(=O)c1ccc(Cl)cc1	.	.	-0.5	.	.	.	.
C[C@@H]1CCCCO[C@@H](CN(C)C(=O)Nc2ccc3c(c2)OCO3)[C@H](C)CN([C@H](C)CO)C(=O)c2cc(NC(=O)Nc3ccc(F)cc3)ccc2O1	-0.4	102.2*	0.1	104.3*	84.2	-16.1	-11.5
CN(C)CC#Cc1ccc([C@H]2[C@H](CO)N3CCCCN(C(=O)CN(C)C)C[C@@H]23)cc1	3.3	?	.	75.6	16.2	15.0	25.1
O=C(CSC1CC(=O)N(c2ccccc2)C1=O)Nc1ccc(Cl)c(Cl)c1 (stereo not given)	.	.	-0.4	.	.	.	.
N#Cc1c(NC(=O)COc2ccc(C(=O)Nc3cc(Cl)ccc3Cl)cc2)sc2c1CCC2	.	.	-0.5	.	.	.	.
COc1ccc(S(=O)(=O)N(C)C[C@H]2OCCCC[C@@H](C)Oc3ccc(NC(=O)CCCN(C)C)cc3C(=O)N([C@H](C)CO)C[C@@H]2C)cc1	13.4	12.9	-2.7	.	.	.	.
Cc1cc(Cn2ccc(C(F)(F)F)n2)c(C)c(-c2c(C#N)c(N)nc3c2CCCC3)c1	.	.	-0.3	.	.	.	.
CO[C@@H]1CN(C)C(=O)c2ccc(NC(=O)NC3CCCCC3)cc2OC[C@@H](C)N(CCc2ccccc2)C[C@H]1C	-0.5	117.8*	0.2	110.1*	50.6	21.6	10.3
N#Cc1ccc(NC(=O)Cn2ccc([N+](=O)[O-])n2)cc1	.	.	-0.1	.	.	.	.
COC(=O)c1ccccc1NC(=O)CSC1=NC(c2ccccc2)CC(=O)N1 (stereo not given)	.	.	7.4	.	.	.	.
Cc1ccsc1/C=N/NC(=O)c1cccc(C(=O)NO)c1	.	.	-0.5	.	.	.	.
CN1c2ccc(-c3ccccc3)cc2[C@H]2[C@H](CCN2C(=O)Cc2ccccc2)[C@H]1CO	-0.4	93.4	.	.	.	.	.
N#C[C@@H]1[C@H](c2ccc(C#Cc3ccc(F)cc3)cc2)[C@@H](CO)N1C(=O)C1CC1	0.7	102.8*	.	104.5*	108.0*	0.5	98.0*
CN1c2ccc(-c3ccccc3F)cc2[C@@H]2[C@@H](CCN2S(=O)(=O)c2ccc(F)cc2)[C@@H]1CO	-1.0	?	.	95.8*	?	45.3*	46.5*
SMILES	GASC1 inh	T cruzi growth-1	IDH1 R132H inh	T cruzi growth-2	T cruzi growth-3	3T3 cytotox	NIH3T3 tox 2
COC(=O)c1ccc(Cl)c(NC(=O)CSc2nnc(-c3ccc(Cl)cc3)o2)c1	.	.	0.2	.	.	.	.
COc1cccc(C#Cc2ccc([C@H]3[C@@H](CO)N(C(=O)C4CCCC4)[C@H]3C#N)cc2)c1	-2.0	.	.	.	.	.	.
O=C(c1ccccc1F)N1CC[C@H]2[C@H](CO)Nc3ccc(C#Cc4ccccc4)cc3[C@H]21	-1.4	107.9*	.	111.1*	81.3	20.3	?
N#C[C@H]1N[C@H](CO)[C@H]1c1ccc(C#Cc2ccc(F)cc2)cc1	-3.1	101.3*	.	101.1*	76.1	12.8	19.1
Cc1nn(Cc2c(Cl)cccc2Cl)c(C)c1NC(=O)c1noc2c1CC(C(C)(C)C)CC2 (stereo not given)	.	.	0.5	.	.	.	.
COc1cc(C2c3cc(O)c(OC)cc3CC(CO)C2CO[C@@H]2O[C@H](CO)[C@@H](O)[C@H](O)[C@H]2O)ccc1O (stereo not given in full)	.	.	-2.0	.	.	.	.
OC[C@H]1[C@@H](c2ccc(C#Cc3ccccc3)cc2)[C@H]2CN(CC3CCOCC3)CCCCN21	-1.0	93.9	.	.	.	.	.
CCN1[C@H](C(=O)OC)[C@@H](CO)[C@@H]2Cn3c(ccc(C4=CCCCC4)c3=O)[C@@H]21	1.9	102.6*	.	56.3	-8.2	13.7	13.0
CO[C@H]1CC[C@H]2CCN(C)C(=O)C[C@@H](c3ccccc3)CN(C)C(=O)c3cc(C#N)ccc3OC[C@@H]1O2	-0.3	-54.2	.	.	.	.	.
N#C[C@H]1[C@@H](c2ccc(C#Cc3cccc(F)c3)cc2)[C@H](CO)N1C(=O)C1CCCC1	-2.3	100.4*	.	92.2	105.4*	8.9	103.4*
Cc1cc2nc(-c3cccc(NC(=O)COc4ccc(Cl)cc4)c3C)oc2cc1C	.	.	-0.3	.	.	.	.
O=C(NCC[C@H]1CC[C@H](NS(=O)(=O)c2cccc(F)c2)[C@H](CO)O1)C1CCCC1	-1.4	.	0.2	.	.	.	.
